Assay results taken from ChEMBL document CHEMBL3414437, “Synthesis of CDDO-amino acid-nitric oxide donor trihybrids as potential antitumor agents against both drug-sensitive and drug-resistant colon cancer” (J Med Chem, 2015).
The source made the active and inactive calls. The calls are words filed in the database; no cut-off is given here.

Experiments:
[1] = system: Mus musculus; assay: Toxicity in nude BALB/c mouse xenografted with FU-resistant human HCT8 cells assessed as abnormal color changes in heart at 17.8 to 35.7 umol/kg administered as via oral gavage daily for 21 days; type: organism-based, HCT-8; details: in vivo, 504 h
How it was run: (§1)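 Male BALB/c nude mice aged 6-8 weeks, implanted s.c. in the right flank with HCT-8/5-FU cells (2 × 10^6). Once tumors reached 180-200 mm3 (days 9-11), randomized to daily gavage for 21 days in cremophor-EL/DMSO/PBS (1:1:8), 0.2 mL. At the end, liver, kidney, lung and heart checked for size, colour and weight. n = 8 per group.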

[2] = system: HCT-8; assay: Antiproliferative activity against 5-FU resistant human HCT8 cells assessed as inhibition of cell proliferation at 0.25 uM dosed 1 hr after NO scavenger carboxy-PTIO treatment and measured after 24 hrs by MTT assay; type: functional
[3] = system: HCT-8; assay: Inhibition of ERK protein phosphorylation in human HCT8 cells at 0.25 to 1 uM incubated for 24 hrs by Western blotting method; type: cell-based
How it was run: (§2)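 Cells (1 x 10^6) grown 24 h in 6 cm dishes, then exposed in duplicate for 24 h to 0.25, 0.5 or 1 µM compound, with or without PTIO. Lysates (20 µg/lane) were run on 7.5% SDS-PAGE, blotted to PVDF and blocked in 5% milk. HRP secondaries with ECL detection; bands quantified by densitometry against β-actin or GAPDH. Three separate experiments, mean ± SD.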

[4] = system: HCT-8; assay: Inhibition of P-gp protein expression in FU-resistant human HCT8 cells at 1 uM in presence of NO scavenger carboxy-PTIO incubated for 24 hrs by Western blotting method; type: functional, cell-based; how it was run: as §2
[5] = system: HCT-8; assay: Induction of nitric oxide release in 5-FU resistant human HCT8 cells at 100 uM incubated for 150 mins by Griess assay; type: functional, cell-based
How it was run: (§3)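 Cells (1 × 10^6/well) treated in triplicate with compound at 100 µM for 150 min. Lysates mixed with Griess reagent for 10 min at 37 °C and read at 540 nm. Nitrite quantified from a sodium nitrite standard curve; 0.4% DMSO-treated cells served as background. Mean ± SD of three experiments.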

[6] = system: HCT-8; assay: Induction of apoptosis in 5-FU resistant human HCT8 cells incubated for 24 hrs by FITC-Annexin-V and propidium iodide staining based flow cytometry; type: functional, cell-based
[7] = system: HCT-8; assay: Antiproliferative activity against human HCT8 cells assessed as inhibition of cell proliferation at 0.125 to 0.5 uM incubated for 72 hrs after 24 hrs of pre-treatment with 0.75 uM and 1 .5 uM pepT1 substrate Gly-Sar by MTT assay; type: functional, cell-based
How it was run: (§4)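 Cells pretreated with or without Gly-Sar (0.75 or 1.5 µM) for 24 h, then given a range of compound concentrations for 72 h. Proliferation inhibition measured by MTT.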

[8] = system: Mus musculus; assay: Toxicity in female ICR mouse assessed as body weight level at 2.38 x 10^3 umol/kg administered as single dose via oral gavage measured on day 7 post treatment (reference value: 19.8 +/- 0.92 g); type: organism-based; details: in vivo
[9] = system: HCT-8; assay: Inhibition of BCRP protein expression in FU-resistant human HCT8 cells at 0.25 to 1 uM incubated for 24 hrs by Western blotting method; type: functional, cell-based; how it was run: as §2
[10] = Antitumor activity against FU-resistant human HCT8 cells xenografted in nude BALB/c mouse assessed as reduction in tumor weight at 17.8 umol/kg administered as via oral gavage daily for 21 days; type: functional; details: HCT-8, po, 504 h
How it was run: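 Male BALB/c nude mice, 6–8 weeks old, inoculated s.c. in the right flank with HCT-8/5-FU cells (2 × 10^6). Once tumors reached 180–200 mm3 (days 9–11), mice were randomized (n = 8) to daily oral gavage for 21 days in cremophor-EL/DMSO/PBS (1:1:8). Tumor volume = W2(L/2), caliper-measured every other day, blinded; tumors weighed at end.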

[11] = system: HCT-8; assay: Inhibition of BCRP protein expression in FU-resistant human HCT8 cells at 1 uM in presence of NO scavenger carboxy-PTIO incubated for 24 hrs by Western blotting method; type: functional, cell-based; how it was run: as §2
[12] = system: HCT-8; assay: Inhibition of ERK protein phosphorylation in FU-resistant human HCT8 cells at 0.25 to 1 uM incubated for 24 hrs by Western blotting method; type: cell-based; how it was run: as §2
[13] = system: CCD-841CoN; assay: Induction of nitric oxide release in human CCD-841-CoN cells at 100 uM incubated for 150 mins by Griess assay; type: functional, cell-based; how it was run: as §3
[14] = system: Mus musculus; assay: Toxicity in nude BALB/c mouse xenografted with FU-resistant human HCT8 cells assessed as abnormal size changes in kidney at 17.8 to 35.7 umol/kg administered as via oral gavage daily for 21 days; type: organism-based, HCT-8; details: in vivo, 504 h; how it was run: as §1
[15] = system: HCT-8; assay: Antiproliferative activity against 5-FU resistant human HCT8 cells assessed as inhibition of cell proliferation at 0.25 uM after 24 hrs by MTT assay; type: functional, cell-based
[16] = system: Mus musculus; assay: Toxicity in nude BALB/c mouse xenografted with FU-resistant human HCT8 cells assessed as abnormal color changes in liver at 17.8 to 35.7 umol/kg administered as via oral gavage daily for 21 days; type: organism-based, HCT-8; details: in vivo, 504 h; how it was run: as §1
[17] = system: HCT-8; assay: Antiproliferative activity against 5-FU resistant human HCT8 cells assessed as inhibition of cell proliferation at 0.125 to 0.5 uM incubated for 72 hrs after 24 hrs of pre-treatment with 0.75 uM and 1 .5 uM pepT1 substrate Gly-Sar by MTT assay; type: functional, cell-based; how it was run: as §4
[18] = system: Mus musculus; assay: Toxicity in nude BALB/c mouse xenografted with FU-resistant human HCT8 cells assessed as abnormal weight changes in kidney at 59.4 umol/kg administered as via oral gavage daily for 21 days; type: organism-based, HCT-8; details: in vivo, 504 h; how it was run: as §1
[19] = system: HCT-8; assay: Inhibition of ERK protein phosphorylation in FU-resistant human HCT8 cells at 1 uM incubated for 24 hrs by Western blotting method; type: cell-based; how it was run: as §2
[20] = system: Mus musculus; assay: Toxicity in nude BALB/c mouse xenografted with FU-resistant human HCT8 cells assessed as abnormal size changes in liver at 59.4 umol/kg administered as via oral gavage daily for 21 days; type: organism-based, HCT-8; details: in vivo, 504 h; how it was run: as §1
[21] = system: Mus musculus; assay: Toxicity in nude BALB/c mouse xenografted with FU-resistant human HCT8 cells assessed as abnormal weight changes in lung at 59.4 umol/kg administered as via oral gavage daily for 21 days; type: organism-based, HCT-8; details: in vivo, 504 h
How it was run: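 Male BALB/c nude mice, 6-8 weeks old, inoculated s.c. in right flank with HCT-8/5-FU cells (2 × 10^6/mouse). Once tumors reached 180-200 mm3 (9-11 days post-implantation), mice were randomized and dosed by gavage daily for 21 consecutive days in cremophor-EL/DMSO/PBS (1:1:8) (vehicle alone 0.2 mL). Body weights recorded on day 1 and day 21. Organ size, color and weights were inspected for liver, kidney, lung and heart. n = 8 per group; mean ± SD.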

[22] = system: HCT-8; assay: Inhibition of HIF-1alpha protein expression in FU-resistant human HCT8 cells at 1 uM incubated for 24 hrs by Western blotting method; type: functional, cell-based; how it was run: as §2
[23] = system: HCT-8; assay: Inhibition of P-gp protein expression in FU-resistant human HCT8 cells at 1 uM incubated for 24 hrs by Western blotting method; type: functional, cell-based; how it was run: as §2
[24] = system: Mus musculus; assay: Toxicity in nude BALB/c mouse xenografted with FU-resistant human HCT8 cells assessed as abnormal color changes in lung at 59.4 umol/kg administered as via oral gavage daily for 21 days; type: organism-based, HCT-8; details: in vivo, 504 h; how it was run: as §1

With `CC1(C)CC[C@]2(C(=O)NCC(=O)OCC#CCOc3no[n+]([O-])c3S(=O)(=O)c3ccccc3)CC[C@]3(C)[C@H](C(=O)C=C4[C@@]5(C)C=C(C#N)C(=O)C(C)(C)[C@@H]5CC[C@]43C)[C@@H]2C1` the Activity [1] was “Non-toxic”, the inhibition [2] was “inactive” and the inhibition [3] was “Dose-dependent effect”. The inhibition [4] was “inactive”, the Activity [5] was “Active” and the Activity [6] was “Dose-dependent effect”. For the same compound, the inhibition [7] was “inactive”, the Activity [8] was 25 g and the inhibition [9] was “Dose-dependent effect”. The inhibition in vivo at 17.8 µmol/kg [10] was 49.2%, the inhibition [11] was “inactive” and the inhibition [12] was “Dose-dependent effect”. The Activity [13] was “inactive”, the Activity [14] was “Non-toxic” and the Activity [15] was “Active”. The Activity [16] was “Non-toxic” and the inhibition [17] was “inactive”.

For `COC(=O)[C@]12CCC(C)(C)C[C@H]1[C@H]1C(=O)C=C3[C@@]4(C)C=C(C#N)C(=O)C(C)(C)[C@@H]4CC[C@@]3(C)[C@]1(C)CC2` [BARDOXOLONE METHYL], the Activity [18] was “Non-toxic”, the inhibition [19] was “Active” and the Activity [20] was “Non-toxic”. For the same compound, the Activity [21] was “Non-toxic”, the inhibition [22] was “Active” and the inhibition [23] was “inactive”. For the same compound, the Activity [24] was “Non-toxic”.
